Test results taken from ChEMBL document CHEMBL4330084, “Development of posaconazole-based analogues as hedgehog signaling pathway inhibitors” (Eur J Med Chem, 2019).
Values after ≈ are worked out from the molar mass of the structure shown.

Assays:
[1] = Inhibition of hedgehog signaling pathway in mouse ASZ cells assessed as decrease in Gli1 mRNA expression after 48 hrs by qRT-PCR analysis; format: cell-based
Outline: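 Murine BCC line ASZ (Ptch+/-), 80% confluent, seeded at 10,000 cells/well in 154CF medium (2% FBS), 24 h, then serum-free medium 24 h (37°C, 5% CO2). Treated 48 h with compound at 10–0.001 μM or DMSO vehicle. Gli1 mRNA measured by qRT-PCR against actin B internal control; concentrations lowering actin B were excluded. IC50 as mean ± SEM, repeat experiments in triplicate.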

[2] = Kinetic solubility of compound in pH 7.4 PBS by LC-MS/MS analysis; format: physicochemical; details: for solubility kinetic: PBS, read-out: Kinetic_solubility
Outline: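 Kinetic solubility in PBS, pH 7.4; run by a CRO (Pharmaron or Cyprotex) under its standard protocol.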

hERG (KCNH2) = hERG (KCNH2) (Homo sapiens, UniProt Q12809); assay: Inhibition of human ERG expressed in CHO cells at 25 uM by electrophysiology assay relative to control; format: cell-based; details: CHO cells expressing human ERG
Cytochrome P450 3A4 = Cytochrome P450 3A4 (Homo sapiens, UniProt P08684); assay: Inhibition of CYP3A4 in human liver microsomes by LC-MS/MS analysis
[3] = human, microsomes, 1 µM
[4] = Half life in human liver microsomes at 1 uM by LC-MS/MS analysis
Mus musculus [5] = species on record: Mus musculus; assay: Inhibition of hedgehog signaling pathway in hedgehog-dependent mouse Ptch-CKO cells assessed as inhibition of cell growth
Mus musculus [6] = species on record: Mus musculus; assay: Potency index, ratio of IC50 for PSZ to IC50 for test compound for inhibition of hedgehog signaling pathway in mouse ASZ cells assessed as decrease in Gli1 mRNA expression after 48 hrs by qRT-PCR analysis; format: cell-based

Sequence of Cytochrome P450 3A4 (P08684 whole entry): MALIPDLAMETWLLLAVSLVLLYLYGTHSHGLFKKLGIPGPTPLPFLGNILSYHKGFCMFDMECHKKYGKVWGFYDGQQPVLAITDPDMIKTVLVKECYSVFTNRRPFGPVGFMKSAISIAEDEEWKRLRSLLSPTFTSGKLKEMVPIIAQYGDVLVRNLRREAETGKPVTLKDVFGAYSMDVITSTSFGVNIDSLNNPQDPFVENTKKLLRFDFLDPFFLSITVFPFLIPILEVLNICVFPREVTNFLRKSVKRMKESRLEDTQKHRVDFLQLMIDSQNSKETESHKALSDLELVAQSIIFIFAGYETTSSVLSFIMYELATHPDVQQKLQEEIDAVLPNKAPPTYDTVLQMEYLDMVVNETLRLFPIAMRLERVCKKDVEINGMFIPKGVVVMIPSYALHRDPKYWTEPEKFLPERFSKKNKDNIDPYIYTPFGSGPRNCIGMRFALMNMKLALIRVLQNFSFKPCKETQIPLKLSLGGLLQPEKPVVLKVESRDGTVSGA
Sequence of hERG (KCNH2) (Q12809 whole entry): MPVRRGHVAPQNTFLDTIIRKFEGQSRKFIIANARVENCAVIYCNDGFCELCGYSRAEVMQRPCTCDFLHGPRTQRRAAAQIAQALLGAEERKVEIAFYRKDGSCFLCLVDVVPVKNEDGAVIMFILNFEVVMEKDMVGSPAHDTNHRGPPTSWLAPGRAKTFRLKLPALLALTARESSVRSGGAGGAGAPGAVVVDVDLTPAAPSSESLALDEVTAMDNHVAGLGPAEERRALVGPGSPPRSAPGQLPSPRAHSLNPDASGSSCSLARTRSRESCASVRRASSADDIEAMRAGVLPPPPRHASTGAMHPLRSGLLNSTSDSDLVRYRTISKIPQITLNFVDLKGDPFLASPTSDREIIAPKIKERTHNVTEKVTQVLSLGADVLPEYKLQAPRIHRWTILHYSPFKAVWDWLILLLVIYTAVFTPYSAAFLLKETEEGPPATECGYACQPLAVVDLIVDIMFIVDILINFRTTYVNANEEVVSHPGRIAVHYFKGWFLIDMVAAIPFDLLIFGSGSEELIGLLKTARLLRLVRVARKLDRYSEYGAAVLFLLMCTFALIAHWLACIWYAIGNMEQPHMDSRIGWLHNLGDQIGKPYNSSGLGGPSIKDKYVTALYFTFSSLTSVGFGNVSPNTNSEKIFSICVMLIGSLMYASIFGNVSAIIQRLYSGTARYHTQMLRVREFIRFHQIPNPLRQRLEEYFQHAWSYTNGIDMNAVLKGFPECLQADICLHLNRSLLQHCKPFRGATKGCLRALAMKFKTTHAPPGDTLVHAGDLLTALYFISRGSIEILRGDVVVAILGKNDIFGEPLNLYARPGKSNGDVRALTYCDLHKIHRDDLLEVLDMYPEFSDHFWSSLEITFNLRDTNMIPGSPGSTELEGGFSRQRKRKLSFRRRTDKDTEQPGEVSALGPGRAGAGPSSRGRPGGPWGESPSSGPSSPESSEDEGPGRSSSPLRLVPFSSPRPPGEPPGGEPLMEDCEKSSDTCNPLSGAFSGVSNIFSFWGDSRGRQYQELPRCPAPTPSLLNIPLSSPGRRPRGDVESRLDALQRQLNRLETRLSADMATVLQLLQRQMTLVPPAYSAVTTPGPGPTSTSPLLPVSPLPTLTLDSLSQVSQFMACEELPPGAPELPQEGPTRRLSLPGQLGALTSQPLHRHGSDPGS

| SMILES | IC50 [1] [nM] | solubility kinetic [2] [µM] | t1/2 [4] [min] | also measured |
| --- | --- | --- | --- | --- |
| C[C@]1(c2ccc(F)cc2F)C[C@H](COc2ccc(N3CCN(c4ccc(-n5cnn(CCCO)c5=O)cc4)CC3)cc2)CO1 | 20 | 1.56 (≈ 0.945 µg/mL) |  |  |
| CC1(c2ccc(Cl)cc2Cl)OCC(COc2ccc(N3CCN(c4ccc(-n5cnn(CCC(=O)O)c5=O)cc4)CC3)cc2)O1 (centres undefined) | 12 | 0.781 (≈ 0.511 µg/mL) |  | inhibition at 25 µM (hERG (KCNH2)): 3.6%; IC50 (Cytochrome P450 3A4): > 20 µM |
| C[C@]1(c2ccc(F)cc2F)C[C@H](COc2ccc(N3CCN(c4ccc(NC(=O)c5cccc(O)c5)cc4)CC3)cc2)CO1 | 190 | 3.13 (≈ 1.88 µg/mL) | > 180 | CLH [3]: 2.23 µL/min/mg |
| C[C@]1(c2ccc(F)cc2F)C[C@H](COc2ccc(N3CCN(c4ccc(NC(=O)c5cccnc5)cc4)CC3)cc2)CO1 | > 10000 | 1.56 (≈ 0.912 µg/mL) |  |  |
| C[C@]1(c2ccc(F)cc2F)C[C@H](COc2ccc(N3CCN(c4ccc([N+](=O)[O-])cc4)CC3)cc2)CO1 | 740 |  |  |  |
| C[C@]1(c2ccc(F)cc2F)C[C@H](COc2ccc(N3CCN(c4ccc(N)cc4)CC3)cc2)CO1 | 330 |  |  |  |
| CC(=O)c1cccc(C(=O)Nc2ccc(N3CCN(c4ccc(OC[C@@H]5CO[C@@](C)(c6ccc(F)cc6F)C5)cc4)CC3)cc2)c1 | 24 | 3.13 (≈ 1.96 µg/mL) | 115 | CLH [3]: 20 µL/min/mg; inhibition at 25 µM (hERG (KCNH2)): 4.2%; IC50 (Cytochrome P450 3A4): > 20 µM |
| CC[C@@H]([C@H](C)O)n1ncn(-c2ccc(N3CCN(c4ccc(OC[C@@H]5CO[C@@](Cn6cncn6)(c6ccc(F)cc6F)C5)cc4)CC3)cc2)c1=O [POSACONAZOLE] | 500 |  | 108 | CLH [3]: 21.5 µL/min/mg; inhibition at 25 µM (hERG (KCNH2)): 14.7%; Kinetic_solubility ([2]; buffer): 0.781 µM |
| C[C@]1(c2ccc(F)cc2F)C[C@H](COc2ccc(N3CCN(c4ccc(-n5cnn(CCC(=O)O)c5=O)cc4)CC3)cc2)CO1 | 32 |  |  |  |
| CC[C@@H](C)n1ncn(-c2ccc(N3CCN(c4ccc(OC[C@@H]5CO[C@@](C)(c6ccc(F)cc6F)C5)cc4)CC3)cc2)c1=O | 190 |  | 61.8 | CLH [3]: 37.4 µL/min/mg; IC50 (Cytochrome P450 3A4): > 20 µM; GI50 (Mus musculus [5]): 610 nM; Ratio IC50 (Mus musculus [6]): 2.5 |
| CCC(C)n1ncn(-c2ccc(N3CCN(c4ccc(OCC5COC(Cn6cncn6)(c6ccc(Cl)cc6Cl)O5)cc4)CC3)cc2)c1=O (centres undefined) [ITRACONAZOLE] |  | 0.8 (≈ 0.565 µg/mL) | 27 | inhibition at 25 µM (hERG (KCNH2)): < 1% |
| C[C@]1(c2ccc(F)cc2F)C[C@H](COc2ccc(N3CCN(c4ccc(-n5cn[nH]c5=O)cc4)CC3)cc2)CO1 | 190 |  |  |  |
| C[C@]1(c2ccc(F)cc2F)C[C@H](COc2ccc(N3CCN(c4ccc(NC(=O)Oc5ccccc5)cc4)CC3)cc2)CO1 | > 10000 |  |  |  |
| C[C@]1(c2ccc(F)cc2F)C[C@H](COc2ccc(N3CCN(c4ccc(-n5cnn(CC(=O)O)c5=O)cc4)CC3)cc2)CO1 | 150 |  |  |  |
| C[C@]1(c2ccc(F)cc2F)C[C@H](COc2ccc(N3CCN(c4ccc(NC(=O)NN)cc4)CC3)cc2)CO1 | 220 |  |  |  |
